Laboratory results reported in ChEMBL document CHEMBL2311350, “Discovery of a novel phenylethyl benzamide glucokinase activator for the treatment of type 2 diabetes mellitus” (Bioorg Med Chem Lett, 2013).
Each block holds one molecule with its values, some of them ahead of it.

Experiments:
[1] = Bioavailability in dog; type: ADME, organism-based, Canis lupus familiaris; settings: in vivo
Outline: (§1)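 Pharmacokinetics in mice and dogs after a single intravenous dose and a single oral dose. Clearance, volume of distribution, elimination half-life and oral bioavailability (F) were derived.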

Mus musculus [2] = assay: Toxicity in C57BL/J mouse assessed as hypoglycemic risk at 150 mg/kg; type: organism-based; set-up: dose 150 mg/kg; settings: in vivo
Outline: (§2)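 C57BL/J6 mice given oral dosing followed by an oral glucose tolerance test. Plasma glucose was tracked over time and glucose AUC reduction calculated. Several doses were tested, including 50 and 150 mg/kg. Hypoglycemia risk was judged from the glucose profiles.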

Cytochrome P450 3A4 = Cytochrome P450 3A4 (Homo sapiens, UniProt P08684); assay: Inhibition of CYP3A4 (unknown origin) at 25 to 50 uM; type: ADME
Sequence of Cytochrome P450 3A4 (P08684 whole entry): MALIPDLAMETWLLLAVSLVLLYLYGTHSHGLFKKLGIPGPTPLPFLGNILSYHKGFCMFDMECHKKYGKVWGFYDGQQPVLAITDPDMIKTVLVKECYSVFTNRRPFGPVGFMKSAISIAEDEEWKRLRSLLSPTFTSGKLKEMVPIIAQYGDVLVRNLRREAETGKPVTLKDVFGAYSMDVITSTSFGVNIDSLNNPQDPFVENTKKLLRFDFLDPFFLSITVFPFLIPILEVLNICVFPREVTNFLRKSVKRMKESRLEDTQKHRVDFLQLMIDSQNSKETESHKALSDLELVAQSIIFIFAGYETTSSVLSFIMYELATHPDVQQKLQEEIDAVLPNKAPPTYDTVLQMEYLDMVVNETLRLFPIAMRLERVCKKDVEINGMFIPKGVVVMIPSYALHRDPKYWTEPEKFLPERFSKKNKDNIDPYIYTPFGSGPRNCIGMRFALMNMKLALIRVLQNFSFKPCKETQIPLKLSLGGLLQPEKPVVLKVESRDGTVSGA

Mus musculus [3] = species on record: Mus musculus; assay: Toxicity in ob/ob mouse assessed as effect on body weight; type: organism-based; settings: in vivo
Outline: (§3)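 ob/ob mice dosed orally and repeatedly in a subchronic study. Blood glucose, serum lipids and body weight were monitored.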

Hexokinase-4 [4] = biological target: T1, Hexokinase-4 (Homo sapiens, UniProt P35557); assay: Induction of human hepatic glucokinase activity at 5 mM glucose concentration
T1 sequence (P35557 whole entry): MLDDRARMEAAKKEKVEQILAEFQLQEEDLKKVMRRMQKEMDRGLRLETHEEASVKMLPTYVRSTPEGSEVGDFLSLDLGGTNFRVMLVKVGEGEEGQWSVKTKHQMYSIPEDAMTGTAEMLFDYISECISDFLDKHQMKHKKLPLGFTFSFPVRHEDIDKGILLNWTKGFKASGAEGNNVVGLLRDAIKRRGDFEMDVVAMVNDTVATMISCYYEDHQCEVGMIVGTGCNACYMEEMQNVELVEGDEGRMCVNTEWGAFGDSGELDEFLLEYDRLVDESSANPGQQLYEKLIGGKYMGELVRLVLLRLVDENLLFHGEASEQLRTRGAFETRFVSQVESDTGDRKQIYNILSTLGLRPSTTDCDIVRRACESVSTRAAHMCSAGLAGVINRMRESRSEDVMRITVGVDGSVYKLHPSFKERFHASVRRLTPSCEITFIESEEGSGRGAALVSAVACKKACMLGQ
Outline: (§4)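 Enzymatic assay with purified recombinant human pancreatic or liver glucokinase, read as fold increase in activity at 5.0 mM glucose. EC50 is the mean of at least duplicate runs. For the pancreatic enzyme, glucose S0.5 and Vmax were also determined.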

Cytochrome P450 2D6 = Cytochrome P450 2D6 (Homo sapiens, UniProt P10635); assay: Inhibition of CYP2D6 (unknown origin) at 25 to 50 uM; type: ADME
Sequence of Cytochrome P450 2D6 (P10635 whole entry): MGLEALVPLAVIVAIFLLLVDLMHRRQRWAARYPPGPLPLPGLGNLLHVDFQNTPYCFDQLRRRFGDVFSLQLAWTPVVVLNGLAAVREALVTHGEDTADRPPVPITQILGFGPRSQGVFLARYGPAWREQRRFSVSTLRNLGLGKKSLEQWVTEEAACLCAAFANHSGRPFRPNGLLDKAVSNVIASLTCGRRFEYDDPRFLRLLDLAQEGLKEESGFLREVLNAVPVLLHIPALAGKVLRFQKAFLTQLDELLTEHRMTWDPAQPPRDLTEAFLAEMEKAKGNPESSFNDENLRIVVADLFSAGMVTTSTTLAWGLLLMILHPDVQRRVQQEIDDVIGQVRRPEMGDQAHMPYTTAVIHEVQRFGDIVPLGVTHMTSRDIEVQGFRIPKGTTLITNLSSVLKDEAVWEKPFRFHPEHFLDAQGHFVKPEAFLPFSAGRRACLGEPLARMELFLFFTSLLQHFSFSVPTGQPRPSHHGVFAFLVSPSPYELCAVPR

[5] = Clearance in dog; type: ADME, organism-based, Canis lupus familiaris; settings: in vivo; outline: as §1
Cytochrome P450 1A2 = biological target: T2, Cytochrome P450 1A2 (Homo sapiens, UniProt P05177); assay: Inhibition of CYP1A2 (unknown origin) at 25 to 50 uM; type: ADME
T2 sequence (P05177 whole entry): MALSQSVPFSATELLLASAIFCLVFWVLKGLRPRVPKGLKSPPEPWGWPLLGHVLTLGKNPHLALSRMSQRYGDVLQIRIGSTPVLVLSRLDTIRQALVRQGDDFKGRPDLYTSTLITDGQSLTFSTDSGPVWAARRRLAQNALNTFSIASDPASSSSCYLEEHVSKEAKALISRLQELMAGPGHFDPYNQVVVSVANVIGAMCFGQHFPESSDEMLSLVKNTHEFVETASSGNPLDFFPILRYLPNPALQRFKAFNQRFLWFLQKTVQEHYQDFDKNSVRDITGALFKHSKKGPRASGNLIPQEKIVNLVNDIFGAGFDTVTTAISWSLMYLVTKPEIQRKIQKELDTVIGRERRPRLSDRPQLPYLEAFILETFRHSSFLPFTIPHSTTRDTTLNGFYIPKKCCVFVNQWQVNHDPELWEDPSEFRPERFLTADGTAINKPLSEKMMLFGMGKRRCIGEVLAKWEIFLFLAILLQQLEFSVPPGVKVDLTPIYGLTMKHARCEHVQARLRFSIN

Mus musculus [6] = assay: Increase in oral glucose tolerance in C57BL/J mouse assessed as reduction in glucose area under curve at 50 mg/kg by OGTT; type: functional; set-up: scale not given: the % may be the effect or the level left; outline: as §2
[7] = Volume of distribution in mouse; type: ADME, organism-based; settings: in vivo; outline: as §1
Mus musculus [8] = species on record: Mus musculus; assay: Toxicity in ob/ob mouse assessed as effect on serum lipid level; type: organism-based; settings: in vivo; outline: as §3
[9] = Metabolic stability in dog liver microsomes assessed as compound remaining after 60 mins; type: ADME, Canis lupus familiaris, Microsome; settings: read-out: Stability
Outline: (§5)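 Compound incubated for 1 h with mouse, dog or human liver microsomes. Percent of parent compound remaining was measured.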

[10] = Clearance in mouse; type: ADME, organism-based; settings: in vivo; outline: as §1
Hexokinase-4 [11] = biological target: T1, Hexokinase-4; assay: Induction of human pancreatic glucokinase activity at 5 mM glucose concentration; outline: as §4
Cytochrome P450 2C9 = Cytochrome P450 2C9 (Homo sapiens, UniProt P11712); assay: Inhibition of CYP2C9 (unknown origin) at 25 to 50 uM; type: ADME
Sequence of Cytochrome P450 2C9 (P11712 whole entry): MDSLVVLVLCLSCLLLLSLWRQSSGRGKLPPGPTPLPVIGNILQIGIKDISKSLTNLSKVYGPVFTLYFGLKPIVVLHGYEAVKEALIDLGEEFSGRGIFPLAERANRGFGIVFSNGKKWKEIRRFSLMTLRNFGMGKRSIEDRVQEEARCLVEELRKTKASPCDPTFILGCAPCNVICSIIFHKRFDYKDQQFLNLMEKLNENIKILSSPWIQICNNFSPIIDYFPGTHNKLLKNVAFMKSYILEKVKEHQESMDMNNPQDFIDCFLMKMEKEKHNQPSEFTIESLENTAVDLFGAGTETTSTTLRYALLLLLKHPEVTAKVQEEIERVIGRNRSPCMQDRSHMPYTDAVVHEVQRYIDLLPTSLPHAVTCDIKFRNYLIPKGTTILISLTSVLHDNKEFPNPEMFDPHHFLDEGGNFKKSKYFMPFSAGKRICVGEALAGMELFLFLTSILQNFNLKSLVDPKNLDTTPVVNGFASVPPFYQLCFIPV

[12] = Metabolic stability in human liver microsomes assessed as compound remaining after 60 mins; type: ADME, Microsome; settings: read-out: Stability; outline: as §5
[13] = Elimination half life in mouse; type: ADME, organism-based; settings: in vivo, read-out: beta t1/2 (converted); outline: as §1
[14] = Metabolic stability in mouse liver microsomes assessed as compound remaining after 60 mins; type: ADME, Microsome; settings: read-out: Stability; outline: as §5
Cytochrome P450 2C19 = Cytochrome P450 2C19 (Homo sapiens, UniProt P33261); assay: Inhibition of CYP2C19 (unknown origin) at 25 to 50 uM; type: ADME
Sequence of Cytochrome P450 2C19 (P33261 whole entry): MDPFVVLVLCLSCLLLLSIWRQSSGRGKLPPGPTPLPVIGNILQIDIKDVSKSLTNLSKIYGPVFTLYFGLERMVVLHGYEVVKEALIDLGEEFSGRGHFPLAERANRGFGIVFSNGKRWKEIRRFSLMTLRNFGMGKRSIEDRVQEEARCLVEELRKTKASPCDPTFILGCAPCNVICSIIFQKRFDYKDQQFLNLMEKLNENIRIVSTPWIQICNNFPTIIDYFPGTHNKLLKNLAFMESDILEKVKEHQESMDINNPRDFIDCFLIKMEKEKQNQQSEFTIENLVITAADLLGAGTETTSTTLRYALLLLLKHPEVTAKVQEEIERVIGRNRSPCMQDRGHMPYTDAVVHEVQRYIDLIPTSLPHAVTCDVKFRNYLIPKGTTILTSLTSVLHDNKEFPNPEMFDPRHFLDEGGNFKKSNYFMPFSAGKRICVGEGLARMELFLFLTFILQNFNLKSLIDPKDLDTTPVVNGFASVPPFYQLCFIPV

[15] = Bioavailability in mouse; type: ADME, organism-based; settings: in vivo; outline: as §1
[16] = Elimination half life in dog; type: ADME, organism-based, Canis lupus familiaris; settings: in vivo, read-out: beta t1/2 (converted); outline: as §1
[17] = Volume of distribution in dog; type: ADME, organism-based, Canis lupus familiaris; settings: in vivo; outline: as §1
Mus musculus [18] = assay: Increase in oral glucose tolerance in C57BL/J mouse assessed as reduction in glucose area under curve at 300 mg/kg by OGTT; type: functional; set-up: scale not given: the % may be the effect or the level left

SMILES: COC[C@H](C)Oc1cc(Oc2cc(F)cc(F)c2)cc(C(=O)Nc2ccc(C(=O)O)cn2)c1
- bioavailability [1]: 100%

SMILES: COC[C@H](C)Oc1cc(/C=C/c2ccccc2[N+](=O)[O-])cc(C(=O)Nc2ccn(C)n2)c1
- EC50 (Hexokinase-4 [11]): 283 nM

SMILES: COC[C@H](C)Oc1cc(/C=C/c2ccc([N+](=O)[O-])cc2)cc(C(=O)Nc2ccn(C)n2)c1
- EC50 (Hexokinase-4 [11]): 852 nM

SMILES: COC[C@H](C)Oc1cc(/C=C/c2cc(F)ccc2F)cc(C(=O)Nc2ccn(C)n2)c1
- EC50 (Hexokinase-4 [11]): 200 nM

SMILES: COC[C@H](C)Oc1cc(/C=C/c2cc(F)cc(F)c2F)cc(C(=O)Nc2ccn(C)n2)c1
- EC50 (Hexokinase-4 [11]): 848 nM

SMILES: COC[C@H](C)Oc1cc(CCc2ccc(F)cc2)cc(C(=O)Nc2ccn(C)n2)c1
- EC50 (Hexokinase-4 [11]): 216 nM

SMILES: COC[C@H](C)Oc1cc(CCc2cc(F)cc(F)c2F)cc(C(=O)Nc2ccn(C)n2)c1
- EC50 (Hexokinase-4 [11]): 855 nM

SMILES: COC[C@H](C)Oc1cc(/C=C/c2ccc([N+](=O)[O-])cc2)cc(C(=O)Nc2ccc(C(=O)O)cn2)c1
- EC50 (Hexokinase-4 [11]): 284 nM

SMILES: COC[C@H](C)Oc1cc(/C=C/c2cc(F)cc(F)c2F)cc(C(=O)Nc2ccc(C(=O)O)cn2)c1
- EC50 (Hexokinase-4 [11]): 778 nM

SMILES: CN(C)C(=N)NC(=N)N [METFORMIN]
- Activity (Mus musculus [18]): 29.9%

Second part, led by results:

- inhibition (INH) (Cytochrome P450 3A4): Not Active
- bioavailability [1]: 85%
- EC50 (Hexokinase-4 [4]): 85 nM
- inhibition (INH) (Cytochrome P450 2D6): Not Active
- clearance [5]: 7.17 mL/min/kg
- inhibition (INH) (Cytochrome P450 1A2): Not Active
- Vd [7]: 0.33 L/kg
- remaining at 1 h [9]: > 60%
- clearance [10]: 2.5 mL/min/kg
- EC50 (Hexokinase-4 [11]): 70 nM
- inhibition (INH) (Cytochrome P450 2C9): Not Active
- remaining at 1 h [12]: > 60%
- half-life [13]: 2.6 h
- remaining at 1 h [14]: > 60%
- inhibition (INH) (Cytochrome P450 2C19): Not Active
- bioavailability [15]: 66%
- half-life [16]: 2.6 h
- Vd [17]: 0.49 L/kg
SMILES: COC[C@H](C)Oc1cc(CCc2c(F)cccc2F)cc(C(=O)Nc2ccc(C(=O)O)cn2)c1
- Activity (Mus musculus [2]): Toxic
- Activity (Mus musculus [3]): Non-toxic
- Activity (Mus musculus [6]): 29.6%
- Activity (Mus musculus [8]): Non-toxic

- EC50 (Hexokinase-4 [11]): 80 nM
SMILES: COC[C@H](C)Oc1cc(/C=C/c2ccccc2F)cc(C(=O)Nc2ccn(C)n2)c1

- EC50 (Hexokinase-4 [11]): 119 nM
SMILES: COC[C@H](C)Oc1cc(/C=C/c2ccc(F)cc2)cc(C(=O)Nc2ccn(C)n2)c1

- EC50 (Hexokinase-4 [11]): 109 nM
SMILES: COC[C@H](C)Oc1cc(/C=C/c2ccc(F)cc2F)cc(C(=O)Nc2ccn(C)n2)c1

- EC50 (Hexokinase-4 [11]): 161 nM
SMILES: COC[C@H](C)Oc1cc(/C=C/c2c(F)cccc2F)cc(C(=O)Nc2ccn(C)n2)c1

- EC50 (Hexokinase-4 [11]): 115 nM
SMILES: COC[C@H](C)Oc1cc(/C=C/c2ccccc2OC)cc(C(=O)Nc2ccn(C)n2)c1

- EC50 (Hexokinase-4 [11]): 132 nM
SMILES: COC[C@H](C)Oc1cc(/C=C/c2cccc(C)n2)cc(C(=O)Nc2ccn(C)n2)c1

- EC50 (Hexokinase-4 [11]): 184 nM
SMILES: COC[C@H](C)Oc1cc(CCc2ccc(F)cc2F)cc(C(=O)Nc2ccn(C)n2)c1

- EC50 (Hexokinase-4 [11]): 131 nM
SMILES: COC[C@H](C)Oc1cc(CCc2c(F)cccc2F)cc(C(=O)Nc2ccn(C)n2)c1
